These results are taken from the RNAGym collection of RNA variant scans (doi:10.1126/science.aae0568).

B1: tRNA (parent)
chain: GUUCCGUUGGCGUAAUGGUAACGCGUCUCCCUCCUAAGGAGAAGACUGCGGGUUCGAGUCCCGUACGGAACG

Fewer inactive variants are shown than the library holds. Where only a bound is given, the exact number is not on record here.

Variants of B1 are the subject of this data set. As to the kind of experiment: yeast fitness relative to wild type (ratio to wild type); higher = fitter; tRNA-Arg(CCU), competitive growth, 37 C, YPD. The method in brief: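 Genotype frequency changes were the basis for Darwinian fitness relative to wild type. The frequencies came from 100-nucleotide paired-end sequencing of gene amplicons from the start population and each end population of pooled yeast strains with tRNA-Arg(CCU) gene variants at the native locus. Competition ran in YPD at 37°C for 24 hours in six replicates, genotypes needed ≥ 100 starting reads, and estimates < 0.5 were set to 0.5.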
G6C C60U: the yeast fitness turned out to be 0.712.
The same measure for G6C C22U C24G C27U C29A C30U C31G A70C: no more than 0.5; for G6A U16C G67C: no more than 0.5; for G6C C11G A14U C22U G44A C55A G63A: no more than 0.5.
Consider G6C U32C A36C, for which the yeast fitness was no more than 0.5.
In the case of U7A A14C A20G C27U A45U G67A it was no more than 0.5; in that of G6C G17C C34U C46A U64A, 0.597; in that of U7A A14U A15C U32C C46U G51C, no more than 0.5.
The same measure for G6C C49G: 0.776; for G6C A36U A65U: no more than 0.5; for G6C A37G C60U A65G: no more than 0.5.
In the case of G6C C11G A21G C29G A40C it was no more than 0.5.
G6C A65U: the yeast fitness worked out at 0.917.
Consider G6C A14U C66U A69C, for which the yeast fitness is no more than 0.5.
For the variant G6C A37C C62A A69C, the yeast fitness is no more than 0.5.
U7A A14G: the yeast fitness is 0.709.
As for G6C C30A A45G C55G A57U C62G U64C, the yeast fitness was no more than 0.5.
The same measure for G6A U59C G68A: 0.567; for G6C G12A C24G G58C: no more than 0.5.
In the case of G6A U32A it was 0.809.
In the case of G6A U13G G50C it was 0.538.
Consider G6C A15G G56C, for which the yeast fitness is no more than 0.5.
On to G6A U26C C62U, for which the yeast fitness was no more than 0.5.
In the case of G6A U19A U53A it was no more than 0.5.
The same measure for G6C G50C C62G C66U: 0.673; for G6A U26G G48A C61U: 0.684.
The same measure for G6C A15G G58C G68A: no more than 0.5; for G6C C11G C33U: no more than 0.5.
As to G6C G38A, the yeast fitness was found to be 0.84.
In the case of G6C C61U A70G it was 0.554.
The same measure for G6C G23C C24A G52A C55U: no more than 0.5.
The same measure for G6C A45G G58A: 0.607; for G6C U8A: 0.674; for G6C U16G A45U: 0.584.
As to G6A U8C A20C C27U, the yeast fitness is no more than 0.5.
In the case of G6C U13C G50A it was no more than 0.5; in that of G6C U7A U64G, no more than 0.5; in that of G6C C22G, 0.761.
The same measure for G6C G17A A36U C46A C66A: 0.512.
For the variant G6C A42U, the yeast fitness came to 0.739.
Take G6C C11G A15C G25C C27G C30G G38C A70G: the yeast fitness was no more than 0.5.
In the case of G6C C11U A15G A21U C30G G44A G52A it was 0.791; in that of G6C C33U G52A, no more than 0.5.
In the case of G6C G10C A69C it was 0.589; in that of G6A U8C A42C A45U A57G A70C, no more than 0.5; in that of G6C C11U A21C, 0.671.
The same measure for G6C G23A C34G: no more than 0.5; for G6C A15U G23C C31G G41C G48C A69U: 0.562; for G6C A40G: 0.767.
Turning to G6C G51A G58A, the yeast fitness came out at 0.652.
The same measure for G6C U28C A36C G51A C66A: no more than 0.5; for G6C U16G C27U: no more than 0.5; for G6C A45C: 0.614.
With G6C C11U C27G G41C C61A, the yeast fitness was no more than 0.5.
The same measure for G6C A14C C24U C29A G39C: no more than 0.5; for G6C A20U C30G C66U: no more than 0.5.
In the case of U7A A15G C34G it was no more than 0.5; in that of G6C A42C C49U C55U, 0.578; in that of G6U A70C, 0.813.
In the case of G6C A15C A21C C34U A37U, the yeast fitness came to 0.502.
In the case of G6C C31G C33G U47C G51A C66U it was no more than 0.5; in that of G6C A42C A43U, no more than 0.5.
In the case of G6A U13G A42C it was 0.711.
Regarding G6C G56A C60G, the yeast fitness was no more than 0.5.
In the case of G6C C11A A43U G48C it was no more than 0.5.
In the case of G6A U54G it was 0.611; in that of G6C U7C C27U, no more than 0.5; in that of G6C U7C G9C A65G, no more than 0.5.
The same measure for U7A A14G C31U G39C A40C A45U G68C: 0.555; for G6C U7C G9C: no more than 0.5.
For G6C C60G A65U, the yeast fitness was no more than 0.5.
As to G6C C22A A57U, the yeast fitness was no more than 0.5.
With G6C G52A, the yeast fitness worked out at 0.683.
In the case of G6C G52C it was 0.653; in that of G6C A15C C31G C33G C55U C61U, no more than 0.5.
In the case of G6C G48C it was 0.837.
As to G6A U19G A42G, the yeast fitness was no more than 0.5.
Take G6A U13G C27U: the yeast fitness came to 0.539.
In the case of G6C A36U G39A it was no more than 0.5.
The same measure for G6C U8A G51A: no more than 0.5; for G6A U19C A20U C22U C27G: no more than 0.5.
In the case of G6A U28G C34U it was no more than 0.5; in that of G6C A20C C66G, 0.957.
For G6C C24G C34U U53C C55G C62A A70U, the yeast fitness was no more than 0.5.
In the case of G6C G39C G52A U53A it was no more than 0.5; in that of G6A U8A A14C A21U A40G, no more than 0.5.
Take G6C A15G C22A C29G A37C G50C C66U: the yeast fitness is no more than 0.5.
In the case of U7A A15C C27A U47C it was no more than 0.5; in that of G6C A37G C60G A65U, no more than 0.5; in that of G6C C46G A57G C62U C66U, no more than 0.5.
In the case of G6C A57U it was 0.663.
For G6C U13G, the yeast fitness came out at 0.56.
The same measure for G6C A20G A42C A45C: no more than 0.5.
The same measure for G6A U64G: 0.795; for G6C C46G C62U C66U: 0.533; for G6A U16A G63A: 0.569.
In the case of G6C C11G C27U A42G it was no more than 0.5; in that of G6C A37U C49U A69U, 0.585; in that of G6C A40G C60U C61U, 0.513.
As to G6C C61G G68A, the yeast fitness is no more than 0.5.
On to G6A U13A C46G, for which the yeast fitness is no more than 0.5.
Take G6A U54A C62U A65G G68A: the yeast fitness stood at 0.548.
In the case of G6C C24U C49U G56C it was 0.52.
In the case of G6C U19G G48C it was no more than 0.5; in that of G6A U13C A14U C30U A69U, no more than 0.5; in that of G6C A42G A70U, 0.548.
In the case of U7A A15G G23A G51A C55A C66U it was no more than 0.5; in that of G6C A40C A45C, no more than 0.5.
For G6C U7G C24U C27A A57G, the yeast fitness is no more than 0.5.
In the case of G6A G52C A65U G67C, the yeast fitness is no more than 0.5.
In the case of G6U C27U G56A C61U it was no more than 0.5; in that of G6C C22U C24G C27U C29A C30U C31G G58A, no more than 0.5; in that of G6A U26G A36U, no more than 0.5.
The same measure for G6C A14G A20C C31A U64A G67A: no more than 0.5; for G6C G23A A70U: no more than 0.5; for G6C C11U A20C: no more than 0.5.
Turning to G6C C22G A37U A43G C62G, the yeast fitness is 0.509.
The same measure for G6A U19A U53A C60A A69U: no more than 0.5; for G6C U26C A43C A57G C66U: no more than 0.5; for U7A A14U A36U G50C U54A G56A C61A: no more than 0.5.
In the case of G6C C62A it was 0.798; in that of G6C G12A G51C C66U, no more than 0.5; in that of G6C U7G U19A C27G U53A, 0.612.
The same measure for G6C A14C C29U C34G C46U C49U C66A G68C: no more than 0.5.
For the variant G6A U16G, the yeast fitness amounted to 0.85.
In the case of G6C A37G A40U A45C it was 0.702.
In the case of G6C C33G C34U U64A it was 0.684.
In the case of G6A U13G C55A it was no more than 0.5; in that of G6C C11A C22U, 0.573.
Consider G6C G41C C62U, for which the yeast fitness is no more than 0.5.
For G6C A20G C22A C31G, the yeast fitness is no more than 0.5.
The same measure for G6C C22A G41A G44C C49U: no more than 0.5; for G6A U35A A40U G41C C49A: no more than 0.5.
As for G6C A36C U64A, the yeast fitness was 0.539.
In the case of G6A U16A G25C it was 0.644; in that of G6C C22U C30A C49U G52C, 0.683.
In the case of G6A U8C U19A U53C it was no more than 0.5; in that of G6A U7G C24A U26C, no more than 0.5.
In the case of G6A U13G it was 0.731.
For the variant G6A U8C A14U, the yeast fitness was found to be 0.564.
In the case of G6C U47C C61U it was 0.533; in that of G6C U28G, 0.644; in that of G6C A20U A21G A37U C60G C62G, no more than 0.5.
In the case of G6C C11G A15G G68C it was 0.503; in that of G6C C34U A43G G48A A57G, no more than 0.5.
G6C A42C C49U C66A: the yeast fitness is no more than 0.5.
In the case of G6C C24A C46G it was 0.59; in that of G6C C29G U35C A57G, no more than 0.5; in that of U7A A14U U16C A42U, no more than 0.5.
In the case of G6C C31A A65G C66U it was 0.594.
With G6C A15U G23C C31G A37G G56C, the yeast fitness is no more than 0.5.
In the case of G6C C22A U28A U53G it was no more than 0.5; in that of G6C A15U C60G C66U, no more than 0.5; in that of G6C G17A C30U A42C G52C G63A A65U, no more than 0.5.
In the case of G6C G56A G67A it was 0.588; in that of G6C G39C G51A, 0.741.
For G6C C34G, the yeast fitness came out at 0.717.
The same measure for G6C A36C A40G G48A A65U C66U A69U: no more than 0.5.
The same measure for G6C A37G A43C C62U: no more than 0.5; for G6C A37C G51A G52A U53C C62A: 0.561; for G6C A20G G52A: no more than 0.5.
In the case of G6C U7A C29A G51C it was no more than 0.5; in that of G6C U8C G58C, 0.685.
On to G6C C30U U59G C61A, for which the yeast fitness worked out at 0.575.
The same measure for G6C U13C C24G C34U U53C C55G C62A: no more than 0.5; for G6C C24U G38C A40G: no more than 0.5.
As for G6C G39A, the yeast fitness came out at 0.86.
